Data taken from ChEMBL document CHEMBL5058577, “EUbOPEN Chemogenomics Library 2 (Multiplex)” (2022).

Test system: U2OS
Assay: Multiplex assay against U2OS
Assay type: toxicity, cell-based
Conditions: human
Summary of the method: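 Compound was added to live cells that had been stained at seeding with Hoechst33342, BioTracker Green Microtubule Cytoskeleton Dye, MitoTracker Red and Annexin V Alexa Fluor 680, and imaging followed on a CQ1 microscope at 37°C and 5% CO2. CellPathfinder machine-learning gating divided cells into Hoechst high-intensity objects or normal cells, normal cells into healthy, pyknosed or fragmented nuclei, and pyknosed cells into mitotic or apoptotic. Tubulin, mitochondrial-mass and membrane-permeability phenotypes are per cents of healthy-nucleus cells.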

[1] = 12 h, 1 µM, compound concentration 1 uM, replicate 1
[2] = 12 h, 1 µM, compound concentration 1 uM, replicate 2
[3] = 12 h, 10 µM, compound concentration 10 uM, replicate 1
[4] = 12 h, 10 µM, compound concentration 10 uM, replicate 2
[5] = 24 h, 1 µM, compound concentration 1 uM, replicate 1
[6] = 24 h, 1 µM, compound concentration 1 uM, replicate 2
[7] = 24 h, 10 µM, compound concentration 10 uM, replicate 1
[8] = 24 h, 10 µM, compound concentration 10 uM, replicate 2
[9] = 48 h, 1 µM, compound concentration 1 uM, replicate 1
[10] = 48 h, 1 µM, compound concentration 1 uM, replicate 2
[11] = 48 h, 10 µM, compound concentration 10 uM, replicate 1
[12] = 48 h, 10 µM, compound concentration 10 uM, replicate 2

With `Cc1noc(-c2ccc(-c3ccc(CC(=O)O)cc3)cc2)c1NC(=O)O[C@H](C)c1ccccc1Cl` the “Population Apoptotic (%)” value [1] was 95%, the “Population Fragmented Nuclei (%)” value [1] was 21% and the “Population Healthy Nuclei (%)” value [1] was 69%. The “Population Hoechst High Intensity Objects (%)” value [1] was 4%, the “Population Membrane Permeable-Phenotype (%)” value [1] was 7% and the “Population Mitochondria Different-Phenotype (%)” value [1] was 5%. The “Population Mitotic Cells (%)” value [1] was 5%, the “Population Normal (%)” value [1] was 95% and the “Population Pyknosed Nuclei (%)” value [1] was 9%. For the same molecule, the “Population Tubulin-Different-Phenotype (%)” value [1] was 4%, the “Total Cell Count” value [1] was 231 and the “Population Apoptotic (%)” value [2] was 85%. The “Population Fragmented Nuclei (%)” value [2] was 19%, the “Population Healthy Nuclei (%)” value [2] was 74% and the “Population Hoechst High Intensity Objects (%)” value [2] was 0%. The “Population Membrane Permeable-Phenotype (%)” value [2] was 2%, the “Population Mitochondria Different-Phenotype (%)” value [2] was 2% and the “Population Mitotic Cells (%)” value [2] was 14%. For the same molecule, the “Population Normal (%)” value [2] was 99%, the “Population Pyknosed Nuclei (%)” value [2] was 7% and the “Total Cell Count” value [2] was 101. The “Population Apoptotic (%)” value [3] was 78%, the “Population Fragmented Nuclei (%)” value [3] was 29% and the “Population Healthy Nuclei (%)” value [3] was 61%. For the same molecule, the “Population Hoechst High Intensity Objects (%)” value [3] was 2%, the “Population Membrane Permeable-Phenotype (%)” value [3] was 11% and the “Population Mitochondria Different-Phenotype (%)” value [3] was 4%. For the same molecule, the “Population Mitotic Cells (%)” value [3] was 21%, the “Population Normal (%)” value [3] was 97% and the “Population Pyknosed Nuclei (%)” value [3] was 9%. For the same molecule, the “Population Tubulin-Different-Phenotype (%)” value [3] was 6%, the “Total Cell Count” value [3] was 242 and the “Population Apoptotic (%)” value [4] was 71%. For the same molecule, the “Population Fragmented Nuclei (%)” value [4] was 11%, the “Population Healthy Nuclei (%)” value [4] was 83% and the “Population Membrane Permeable-Phenotype (%)” value [4] was 6%. For the same molecule, the “Population Mitochondria Different-Phenotype (%)” value [4] was 2%, the “Population Mitotic Cells (%)” value [4] was 28% and the “Population Pyknosed Nuclei (%)” value [4] was 5%. For the same molecule, the “Total Cell Count” value [4] was 138, the “Population Apoptotic (%)” value [5] was 96% and the “Population Fragmented Nuclei (%)” value [5] was 19%. For the same molecule, the “Population Healthy Nuclei (%)” value [5] was 70%, the “Population Hoechst High Intensity Objects (%)” value [5] was 2% and the “Population Membrane Permeable-Phenotype (%)” value [5] was 5%. The “Population Mitochondria Different-Phenotype (%)” value [5] was 4%, the “Population Mitotic Cells (%)” value [5] was 3% and the “Population Normal (%)” value [5] was 97%. The “Population Pyknosed Nuclei (%)” value [5] was 9%, the “Population Tubulin-Different-Phenotype (%)” value [5] was 3% and the “Total Cell Count” value [5] was 277. The “Population Apoptotic (%)” value [6] was 77%, the “Population Fragmented Nuclei (%)” value [6] was 15% and the “Population Healthy Nuclei (%)” value [6] was 77%. The “Population Hoechst High Intensity Objects (%)” value [6] was 0%, the “Population Membrane Permeable-Phenotype (%)” value [6] was 4% and the “Population Mitochondria Different-Phenotype (%)” value [6] was 3%. The “Population Mitotic Cells (%)” value [6] was 22%, the “Population Normal (%)” value [6] was 99% and the “Population Pyknosed Nuclei (%)” value [6] was 7%. For the same molecule, the “Population Tubulin-Different-Phenotype (%)” value [6] was 6%, the “Total Cell Count” value [6] was 125 and the “Population Apoptotic (%)” value [7] was 92%. For the same molecule, the “Population Fragmented Nuclei (%)” value [7] was 24%, the “Population Healthy Nuclei (%)” value [7] was 65% and the “Population Hoechst High Intensity Objects (%)” value [7] was 1%. The “Population Membrane Permeable-Phenotype (%)” value [7] was 11%, the “Population Mitochondria Different-Phenotype (%)” value [7] was 2% and the “Population Mitotic Cells (%)” value [7] was 7%. For the same molecule, the “Population Normal (%)” value [7] was 98%, the “Population Pyknosed Nuclei (%)” value [7] was 10% and the “Population Tubulin-Different-Phenotype (%)” value [7] was 5%. The “Total Cell Count” value [7] was 260, the “Population Apoptotic (%)” value [8] was 90% and the “Population Fragmented Nuclei (%)” value [8] was 12%. For the same molecule, the “Population Healthy Nuclei (%)” value [8] was 80%, the “Population Hoechst High Intensity Objects (%)” value [8] was 2% and the “Population Membrane Permeable-Phenotype (%)” value [8] was 7%. For the same molecule, the “Population Mitotic Cells (%)” value [8] was 9%, the “Population Normal (%)” value [8] was 97% and the “Population Pyknosed Nuclei (%)” value [8] was 7%. For the same molecule, the “Population Tubulin-Different-Phenotype (%)” value [8] was 4%, the “Total Cell Count” value [8] was 154 and the “Population Apoptotic (%)” value [9] was 97%. For the same molecule, the “Population Fragmented Nuclei (%)” value [9] was 15%, the “Population Healthy Nuclei (%)” value [9] was 75% and the “Population Hoechst High Intensity Objects (%)” value [9] was 1%. For the same molecule, the “Population Membrane Permeable-Phenotype (%)” value [9] was 6%, the “Population Mitochondria Different-Phenotype (%)” value [9] was 3% and the “Population Mitotic Cells (%)” value [9] was 2%. The “Population Normal (%)” value [9] was 98%, the “Population Pyknosed Nuclei (%)” value [9] was 9% and the “Population Tubulin-Different-Phenotype (%)” value [9] was 3%. The “Total Cell Count” value [9] was 408, the “Population Apoptotic (%)” value [10] was 86% and the “Population Fragmented Nuclei (%)” value [10] was 18%. The “Population Healthy Nuclei (%)” value [10] was 72%, the “Population Hoechst High Intensity Objects (%)” value [10] was 0% and the “Population Mitochondria Different-Phenotype (%)” value [10] was 4%. For the same molecule, the “Population Mitotic Cells (%)” value [10] was 13%, the “Population Normal (%)” value [10] was 100% and the “Population Pyknosed Nuclei (%)” value [10] was 8%. For the same molecule, the “Population Tubulin-Different-Phenotype (%)” value [10] was 4%, the “Total Cell Count” value [10] was 170 and the “Population Apoptotic (%)” value [11] was 92%. The “Population Fragmented Nuclei (%)” value [11] was 19%, the “Population Healthy Nuclei (%)” value [11] was 72% and the “Population Hoechst High Intensity Objects (%)” value [11] was 3%. The “Population Membrane Permeable-Phenotype (%)” value [11] was 7%, the “Population Mitochondria Different-Phenotype (%)” value [11] was 3% and the “Population Mitotic Cells (%)” value [11] was 7%. The “Population Normal (%)” value [11] was 96%, the “Population Pyknosed Nuclei (%)” value [11] was 8% and the “Population Tubulin-Different-Phenotype (%)” value [11] was 5%. The “Total Cell Count” value [11] was 344, the “Population Apoptotic (%)” value [12] was 85% and the “Population Fragmented Nuclei (%)” value [12] was 9%. The “Population Healthy Nuclei (%)” value [12] was 78%, the “Population Hoechst High Intensity Objects (%)” value [12] was 4% and the “Population Membrane Permeable-Phenotype (%)” value [12] was 6%. For the same molecule, the “Population Mitochondria Different-Phenotype (%)” value [12] was 2%, the “Population Mitotic Cells (%)” value [12] was 14% and the “Population Normal (%)” value [12] was 95%. For the same molecule, the “Population Pyknosed Nuclei (%)” value [12] was 11%, the “Population Tubulin-Different-Phenotype (%)” value [12] was 4% and the “Total Cell Count” value [12] was 241.
